This is an account of results in paper PMC2804273 (Journal of Medicinal Chemistry, 2009).

The experiment relates to BSF T. brucei brucei strain Lister 427. Put plainly: Alamar blue viability test, cytotoxicity against cultured parasites. To be noted: ED50 determined in the presence of sub-ED50 MTX (0.5-2.5 μM). In kind it is cell-based, Trypanosoma brucei brucei. The procedure, abridged:
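Bloodstream-form T. brucei brucei Lister 427, grown at 37 °C and 5% CO2 in HMI-9 with 10% fetal calf serum, high folate left unreduced, and neomycin pressure to keep T7 polymerase and tetracycline repressor. […] Values are mean ± std dev (n = 4). Synergy was judged by comparing the area under the slope with half the product of the two ED50 values.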

Take `N#Cc1c(-c2ccc3c(c2)OCO3)[nH]c2nc(N)[nH]c(=O)c12` [compound 13]: the “Interaction in combination with MTX (synergy)” value is on record as “acts synergistically”. Turning to `CCc1nc(N)nc(N)c1-c1ccc(Cl)cc1` [PYR, pyrimethamine], the “Interaction in combination with MTX (synergy)” value is recorded as “does not act synergistically”.
